Reference: article PMC3319149 (European Journal of Pharmaceutical Sciences, 2012)
Values joined by “and” are separate entries in the source; they are usually repeats but may differ in a detail not shown here. Equal entries are not always repeated. “Also recorded” adds a separate entry of the source. Where two headings read alike, the source gives them in different places. Marks after values point to notes of the source that are not given here. Blank lines part the entries; values can stand above or below the compound they belong to.

How the values were obtained:
NTCP [1] = molecular target: T1, NTCP (Homo sapiens, UniProt Q14973); assay: Uptake study in NTCP-HEK monolayers; assay type: cell-based
T1 sequence (Q14973 1-349): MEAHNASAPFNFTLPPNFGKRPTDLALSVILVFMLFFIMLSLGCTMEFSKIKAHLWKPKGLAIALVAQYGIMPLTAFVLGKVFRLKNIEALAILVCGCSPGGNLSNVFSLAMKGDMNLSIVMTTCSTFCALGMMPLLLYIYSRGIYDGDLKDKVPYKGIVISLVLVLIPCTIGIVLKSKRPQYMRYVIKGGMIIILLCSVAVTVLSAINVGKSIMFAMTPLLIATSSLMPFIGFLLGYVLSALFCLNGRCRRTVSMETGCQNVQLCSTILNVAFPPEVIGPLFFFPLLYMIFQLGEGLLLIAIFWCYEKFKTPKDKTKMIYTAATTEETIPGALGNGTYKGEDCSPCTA
In short: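 Stably transfected NTCP-HEK cells (hygromycin selection) were seeded at 2.5 × 10⁵/well on poly-D-lysine plates, cultured two days and washed with HBSS. Analogue was given at 1 to 250 μM in HBSS or sodium-free buffer (NaCl replaced by tetraethylammonium chloride). Read-out was acetonitrile lysis then LC/MS. Kinetics were fitted by nonlinear regression (eqns 2, 3). Jmax was normalized to same-occasion taurocholate Jmax. Highest distinguishable Kt = (Jmax/2)/Pp.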

NTCP-HEK monolayers = assay: Passive permeability from uptake in sodium-free buffer, NTCP-HEK monolayers; assay type: in vitro ADME
NTCP [2] = molecular target: T1, NTCP; assay: Taurocholate uptake inhibition study in NTCP-HEK monolayers; assay type: cell-based
ASBT [3] = molecular target: T2, ASBT (Homo sapiens, UniProt Q12908); settings: read-out: Ki (μM) ASBT; ASBT-MDCK; ref Balakrishnan et al., 2006b; cited from earlier work
T2 sequence (Q12908 1-348): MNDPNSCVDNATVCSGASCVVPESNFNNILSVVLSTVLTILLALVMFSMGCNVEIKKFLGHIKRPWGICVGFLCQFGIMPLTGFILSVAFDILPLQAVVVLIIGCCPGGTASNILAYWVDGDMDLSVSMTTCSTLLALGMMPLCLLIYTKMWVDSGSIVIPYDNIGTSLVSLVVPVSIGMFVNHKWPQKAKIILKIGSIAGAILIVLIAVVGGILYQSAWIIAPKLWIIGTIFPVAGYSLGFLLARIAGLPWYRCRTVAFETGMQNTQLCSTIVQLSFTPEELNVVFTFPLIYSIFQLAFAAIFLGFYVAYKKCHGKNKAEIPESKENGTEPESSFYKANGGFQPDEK

ASBT-MDCK monolayers [4] = settings: passive permeability, ref Balakrishnan et al., 2006b; cited from earlier work
ASBT [5] = molecular target: T2, ASBT; assay: Taurocholate uptake inhibition study in ASBT-MDCK monolayers; assay type: cell-based; settings: for Ki: read-out: Ki (μM) ASBT, inhibition of [3H]-taurocholate uptake (2.5 μM cold TCA), 10 min, 37 °C
ASBT-MDCK monolayers [6] = assay: Passive permeability from uptake in sodium-free buffer, ASBT-MDCK monolayers; assay type: in vitro ADME
NTCP [7] = molecular target: T1, NTCP; assay: Assessment of inhibition type; assay type: cell-based; settings: inhibitor 118 μM (I/Ki = 10), taurocholate 1–200 μM
ASBT [8] = molecular target: T2, ASBT; assay: Assessment of inhibition type; assay type: cell-based; settings: inhibitor 152 μM (I/Ki = 10), taurocholate 1–200 μM
ASBT [9] = molecular target: T2, ASBT; assay: Uptake study in ASBT-MDCK monolayers; assay type: cell-based
[10] = passive permeability, sodium-free buffer, NTCP-HEK
[11] = Ki (μM) NTCP, inhibition of [3H]-taurocholate uptake (2.5 μM cold taurocholate), NTCP-HEK monolayers, 5 min, 37 °C
[12] = read-out: Ki (μM) NTCP, inhibition of [3H]-taurocholate uptake (2.5 μM cold taurocholate), NTCP-HEK monolayers, 5 min, 37 °C
[13] = read-out: NTCP inhibitor class (strong / moderate / weak), class by Ki, NTCP-HEK

SMILES: C[C@H](CCC(=O)NCCS(=O)(=O)O)[C@H]1CC[C@H]2[C@@H]3[C@H](O)C[C@@H]4C[C@H](O)CC[C@]4(C)[C@H]3C[C@H](O)[C@]12C [taurocholate, Taurocholic acid, reference compound]
taurocholate Kt NTCP (NTCP [1]; value Kt was set to in regression): 5.31 µM

SMILES: COC(=O)CC[C@@H](C)[C@H]1CC[C@H]2[C@@H]3[C@@H](O)C[C@@H]4C[C@H](O)CC[C@]4(C)[C@H]3CC[C@]12C [Compound 16, methyl ursodeoxycholate]
Ki (ASBT [5]): 29.8 ± 5.1 µM
Ki (NTCP [2]; [12]): 1.22 ± 0.1 µM

SMILES: C[C@H](CCC(=O)NCC(=O)O)[C@H]1CC[C@H]2[C@@H]3[C@@H](OC(=O)c4cccnc4)C[C@@H]4C[C@H](O)CC[C@]4(C)[C@H]3CC[C@]12C [Compound 8, 7-nicotinoyl glycoursodeoxycholate]
ASBT Pp*10^6 (cm/s) (ASBT-MDCK monolayers [6]; passive permeability, sodium-free buffer, ASBT-MDCK): 0.95±0.05 ×10^−6 cm/s
NTCP Pp*10^6 (cm/s) (NTCP-HEK monolayers; [10]): 7.26±0.45 ×10^−6 cm/s
type of inhibition of NTCP (best fitting model) (NTCP [7]): competitive inhibitor; also recorded: competitive model was the best fitting model
Ki (ASBT [5]): 15.2 ± 0.8 µM
Ki (NTCP [2]; [12]): 11.8 ± 2.1 µM
type of inhibition of ASBT (best fitting model) (ASBT [8]): competitive inhibitor; also recorded: competitive model was the best fitting model

SMILES: C[C@H](CCC(=O)NCC(=O)O)[C@H]1CC[C@H]2[C@@H]3[C@H](O)C[C@H]4C[C@H](OC(=O)c5cccnc5)CC[C@]4(C)[C@H]3CC[C@]12C [Compound 10, 3-nicotinoyl glycochenodeoxycholate]
ASBT Pp*10^6 (cm/s) (ASBT-MDCK monolayers [6]; MDCK): 5.62±0.13 ×10^−6 cm/s
NTCP Pp*10^6 (cm/s) (NTCP-HEK monolayers): 12.7±0.9 ×10^−6 cm/s
Ki (ASBT [5]): 6.45 ± 0.66 µM
Ki (NTCP [2]; [12]): 5.38 ± 0.44 µM
Ki (NTCP [2]; [13]): < 25 µM
ASBT Norm Jmax (ASBT [9]; Jmax normalized to taurocholate Jmax of the same occasion, ASBT-MDCK): 2.11 and 2.1
Jmax ASBT (ASBT [9]; not normalized, ASBT-MDCK): 0.000242 nmol/s/cm^2
ASBT Kt (ASBT [9]; uptake into ASBT-MDCK monolayers, 10 min): 8.49 µM and 8.49 ± 1.34 µM
NTCP Norm Jmax (NTCP [1]; Jmax normalized to taurocholate Jmax of the same occasion, NTCP-HEK): 1.48
Jmax NTCP (NTCP [1]; not normalized, NTCP-HEK): 0.00298 nmol/s/cm^2
NTCP Kt (NTCP [1]; uptake into NTCP-HEK monolayers): 16.3 µM and 16.3 ± 3.0 µM

The next lines start with results.

NTCP Pp*10^6 (cm/s) (NTCP-HEK monolayers; [10]): 60.7±0.5 ×10^−6 cm/s
Ki (NTCP [2]; [11]): 0.939 ± 0.057 µM
SMILES: C[C@H](CCC(=O)O)[C@H]1CC[C@H]2[C@@H]3[C@H](O)C[C@@H]4C[C@H](O)CC[C@]4(C)[C@H]3CC[C@]12C [CDCA, chenodeoxycholic acid, reference compound]
Ki (ASBT [3]): 1.94 ± 0.17 µM
ASBT Pp*10^6 (cm/s) (ASBT-MDCK monolayers [4]): 20.7±0.7 ^a ×10^−6 cm/s

NTCP Pp*10^6 (cm/s) (NTCP-HEK monolayers; [10]): 27.2±0.8 ×10^−6 cm/s
Ki (NTCP [2]; [11]): 4.9 ± 0.47 µM
SMILES: C[C@H](CCC(=O)O)[C@H]1CC[C@H]2[C@@H]3[C@@H](O)C[C@@H]4C[C@H](O)CC[C@]4(C)[C@H]3CC[C@]12C [UDCA, ursodeoxycholic acid, reference compound]
Ki (ASBT [3]): 22.6 ± 3 µM
ASBT Pp*10^6 (cm/s) (ASBT-MDCK monolayers [4]): 21.2±0.9 ^a ×10^−6 cm/s

Ki (NTCP [2]; [11]): 355 ± 59 µM
Ki (NTCP [2]; NTCP inhibitor class (strong / moderate / weak), class by Ki, NTCP-HEK): > 100 µM
NTCP inhibitor class (strong / moderate / weak) (NTCP [2]; class by Ki, NTCP-HEK): weakly
SMILES: C[C@H](CCC(=O)O)[C@H]1CC[C@H]2[C@@H]3C(=O)C[C@@H]4CC(=O)CC[C@]4(C)[C@H]3CC(=O)[C@]12C [Compound 13, dehydrocholic acid]
Ki (μM) ASBT (ASBT [5]; inhibition of [3H]-taurocholate uptake (2.5 μM cold TCA), 10 min, 37 °C): did not inhibit; also recorded: did not show any ASBT inhibition; also recorded: No inhibition

Ki (ASBT [5]): 10.3 ± 1.1 µM
Ki (NTCP [2]; [12]): 183 ± 32 µM
Ki (NTCP [2]; [13]): > 100 µM
SMILES: C[C@H](CCC(=O)O)[C@H]1CC[C@H]2[C@@H]3[C@@H](OC(=O)c4ccc(F)cc4)C[C@@H]4C[C@H](O)CC[C@]4(C)[C@H]3CC[C@]12C [Compound 3, 7-(4-fluorobenzoyloxy) ursodeoxycholate]
